Here are results for 27 compounds from ChEMBL document CHEMBL1135733, “6-Sulfonylchromenes as highly potent K(ATP)-channel openers” (J Med Chem, 2002).

The structures appear in SMILES notation.

The target in test [1] is ATP-binding cassette sub-family C member 9 (Rattus norvegicus) (UniProt Q63563). The experiment in a line: Binding affinity towards Sulfonylurea receptor 2B (SUR2B) in cultured rat aortic smooth muscle cells (SMC).
Test [2] shares this target. The experiment in a line: Binding affinity to the sulfonylurea receptor 2A (SUR2A) in purified membranes of rat-heart myocytes. Format: cell membranes.
For test [3], the species on record is Rattus norvegicus. The experiment in a line: Difference between the pEC50 values in rat aorta and trachea as an indicator of selectivity. Format: functional.
Test [4] is filed under the species Rattus norvegicus. The test is described as follows: Maximum level of relaxation of aortic rings measured as percentage of basal tension. Format: functional. The conditions noted are these: Aorta. In a few lines: (§1)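 Isolated rat aortic rings at 5 mN resting force in supplemented Krebs solution, 32.5 °C, equilibrated 2 h with two test contractures; cumulative concentration-effect curves, effects as % of basal force (100% relaxation) vs maximum force (0%). pEC50 by linear extrapolation at half-maximal effect; Emax as % of basal tension; mean ± SEM, n = 4–6; paired time controls.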

For test [5], the species on record is Rattus norvegicus. The experiment in a line: Maximum level of relaxation of tracheal strips measured as percentage of basal tension. Format: functional. The following applies: Trachea. A digest of the protocol: (§2)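 Rat tracheal strips at 10 mN resting force in supplemented Krebs solution, 32.5 °C, equilibrated 2 h with two test contractures; concentration-effect curves, effects as % of basal force (100% relaxation) vs maximum force (0%). pEC50 by linear extrapolation at half-maximal effect; Emax as % of basal tension; mean ± SEM, n = 4–6; paired time controls.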

For test [6], the species on record is Rattus norvegicus. The test is described as follows: Dilator activity expressed as potency for relaxation of Aortic rings precontracted with 25 mM K. The format is functional. A digest of the protocol: as §1
The species entered for test [7] is Rattus norvegicus. The test is described as follows: Dilator activity expressed as potency for relaxation of Tracheal strips percontracted with 0.6 uM carbachol. The format is functional. A digest of the protocol:
as §2

Chain of ATP-binding cassette sub-family C member 9 (Rattus norvegicus) (Q63563 whole entry): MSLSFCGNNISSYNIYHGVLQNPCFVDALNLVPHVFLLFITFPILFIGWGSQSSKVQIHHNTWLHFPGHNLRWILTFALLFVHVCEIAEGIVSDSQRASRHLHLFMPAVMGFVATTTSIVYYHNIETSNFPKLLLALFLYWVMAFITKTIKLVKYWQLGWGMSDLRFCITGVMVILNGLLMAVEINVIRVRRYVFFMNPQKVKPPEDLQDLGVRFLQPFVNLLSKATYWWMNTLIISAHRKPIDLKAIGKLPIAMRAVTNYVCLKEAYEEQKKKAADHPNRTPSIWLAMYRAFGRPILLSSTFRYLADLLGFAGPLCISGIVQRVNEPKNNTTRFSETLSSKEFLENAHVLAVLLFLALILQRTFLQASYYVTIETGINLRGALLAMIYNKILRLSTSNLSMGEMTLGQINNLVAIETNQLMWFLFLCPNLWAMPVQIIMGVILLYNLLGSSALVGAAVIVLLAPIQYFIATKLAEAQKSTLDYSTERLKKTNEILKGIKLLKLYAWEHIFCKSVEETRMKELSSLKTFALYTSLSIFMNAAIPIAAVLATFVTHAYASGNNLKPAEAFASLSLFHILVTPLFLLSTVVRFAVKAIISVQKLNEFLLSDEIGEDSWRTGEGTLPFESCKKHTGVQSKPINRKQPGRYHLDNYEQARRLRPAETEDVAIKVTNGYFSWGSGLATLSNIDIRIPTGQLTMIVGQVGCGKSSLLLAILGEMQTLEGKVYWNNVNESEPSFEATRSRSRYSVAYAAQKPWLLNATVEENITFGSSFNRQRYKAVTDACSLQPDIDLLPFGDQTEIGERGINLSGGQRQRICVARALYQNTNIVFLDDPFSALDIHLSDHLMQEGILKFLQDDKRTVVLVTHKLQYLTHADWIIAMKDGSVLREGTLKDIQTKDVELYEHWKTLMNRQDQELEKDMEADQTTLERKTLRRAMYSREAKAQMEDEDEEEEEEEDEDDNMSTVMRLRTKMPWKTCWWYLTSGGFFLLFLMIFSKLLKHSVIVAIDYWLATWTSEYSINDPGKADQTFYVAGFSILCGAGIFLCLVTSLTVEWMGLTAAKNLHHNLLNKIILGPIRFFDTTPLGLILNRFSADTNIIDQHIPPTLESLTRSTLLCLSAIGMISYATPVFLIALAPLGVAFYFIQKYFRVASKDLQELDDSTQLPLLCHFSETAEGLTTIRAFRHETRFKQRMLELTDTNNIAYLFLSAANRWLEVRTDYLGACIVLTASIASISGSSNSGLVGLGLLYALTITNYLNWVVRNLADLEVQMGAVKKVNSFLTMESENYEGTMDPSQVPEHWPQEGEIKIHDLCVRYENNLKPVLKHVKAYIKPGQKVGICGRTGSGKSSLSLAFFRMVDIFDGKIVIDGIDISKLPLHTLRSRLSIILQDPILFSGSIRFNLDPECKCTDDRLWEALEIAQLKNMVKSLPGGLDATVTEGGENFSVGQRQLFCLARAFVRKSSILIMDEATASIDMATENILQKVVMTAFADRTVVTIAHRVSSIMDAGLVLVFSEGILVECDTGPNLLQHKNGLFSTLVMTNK

As to `CC1(C)C=C(n2ccccc2=O)c2cc(S(=O)(=O)Nc3ccccc3Br)ccc2O1`, the pKD in test [1] came out at 7.64; in test [2], 6.86.

For `CC1(C)C=C(n2ccccc2=O)c2cc(S(=O)(=O)Nc3ccc([N+](=O)[O-])cc3)ccc2O1`, the “Delta pEC50” value in test [3] was 0.69. Besides, the Emax in test [4] came to 82.2%; in test [5], 75.6%. The results for the EC50 in test [6] and in test [7] were 2.09 µM and 10.2 µM, respectively. The figures for the pKD in test [1] and in test [2] were 5.8 and 5.35, respectively.

Consider `CC1(C)C=C(n2ccccc2=O)c2cc(S(=O)(=O)N=[N+]=[N-])ccc2O1`, for which the “Delta pEC50” value in test [3] amounted to 1.1. The Emax in test [4] was 88.3%; in test [5] it was 77.2%. For the same compound, the EC50 in test [6] was 0.0162 µM; in test [7], 0.204 µM. In test [2], this compound displayed a pKD of 7.83.

Regarding `CC1(C)C=C(n2ccccc2=O)c2cc(S(=O)(=O)NCc3ccccc3)ccc2O1`, in test [3], the “Delta pEC50” value is listed as 0.4. Moreover, the results for the Emax in test [4] and in test [5] were 71.1% and 77.5%, respectively. The EC50 in test [6] is 0.525 µM; in test [7] it was 1.32 µM. Also, the results for the pKD in test [1] and in test [2] were 6 and 5.28, respectively.

Take `CC1(C)C=C(n2ccccc2=O)c2cc(S(=O)(=O)F)ccc2O1`: the “Delta pEC50” value in test [3] was determined as 1.3. The Emax came out at 84.4% in test [4] and 90.5% in test [5]. Moreover, the EC50 is 0.00479 µM in test [6] and 0.0933 µM in test [7]. For the same compound, the pKD in test [1] came out at 8.01; in test [2] it was 7.83.

As for `CC1(C)C=C(n2ccccc2=O)c2cc(S(=O)(=O)Nc3ccc(C#N)cc3)ccc2O1`, the “Delta pEC50” value in test [3] is given as 0.72. Further, the results for the Emax in test [4] and in test [5] were 84% and 90.8%, respectively. Moreover, the EC50 in test [6] was 0.263 µM; in test [7] it was 1.38 µM. Moreover, the values for the pKD in test [1] and in test [2] were 6.12 and 5.5, respectively.

Regarding `COc1ccc(NS(=O)(=O)c2ccc3c(c2)C(n2ccccc2=O)=CC(C)(C)O3)cc1`, the “Delta pEC50” value in test [3] stood at 0.62. The values for the maximum response (Emax) in test [4] and in test [5] were 77.9% and 84.2%, respectively. The values for the EC50 in test [6] and in test [7] were 0.117 µM and 0.49 µM, respectively. The pKD in test [1] turned out to be 6.61; in test [2], 6.27.

On to `CC1(C)C=C(n2ccccc2=O)c2cc(S(N)(=O)=O)ccc2O1`, for which, in test [3], the “Delta pEC50” value is reported as 0.51. The figures for the Emax in test [4] and in test [5] were 77.5% and 92.1%, respectively. In addition, the EC50 in test [6] is 0.0692 µM; in test [7] it was 0.224 µM. For the same compound, the results for the pKD in test [1] and in test [2] were 6.94 and 6.5, respectively.

On to `CC1(C)C=C(n2ccccc2=O)c2cc(S(=O)(=O)Nc3ccccc3F)ccc2O1`, for which the figures for the pKD in test [1] and in test [2] were 7.96 and 7.63, respectively.

Regarding `CC1(C)C=C(n2ccccc2=O)c2cc(C#N)ccc2O1` [BIMAKALIM], the “Delta pEC50” value in test [3] stood at 0.99. Moreover, the Emax amounted to 92.3% in test [4] and 84.2% in test [5]. Besides, the EC50 was 0.0162 µM in test [6] and 0.158 µM in test [7]. The pKD worked out at 7.98 in test [1] and 7.25 in test [2].

`CNS(=O)(=O)c1ccc2c(c1)C(n1ccccc1=O)=CC(C)(C)O2`: in test [3], the “Delta pEC50” value is listed as 0.89. The Emax was 85.8% in test [4] and 83% in test [5]. Also, the EC50 was 0.0178 µM in test [6] and 0.138 µM in test [7]. Besides, the pKD is 7.26 in test [1] and 7.18 in test [2].

As for `CC1(C)C=C(n2ccccc2=O)c2cc(S(=O)(=O)N3CCOCC3)ccc2O1`, in test [3], the “Delta pEC50” value came to 0.85. Also, the figures for the Emax in test [4] and in test [5] were 75.5% and 85.1%, respectively. Further, the EC50 in test [6] was 0.0851 µM; in test [7], 0.603 µM. Also, the values for the pKD in test [1] and in test [2] were 6.73 and 6.44, respectively.

As for `CC1(C)C=C(n2ccccc2=O)c2cc(S(=O)(=O)NC(=O)Nc3ccccc3)ccc2O1`, the “Delta pEC50” value in test [3] is 0.85. Besides, the figures for the Emax in test [4] and in test [5] were 90.8% and 99.5%, respectively. The EC50 was 1.41 µM in test [6] and 10 µM in test [7]. This compound also displayed a pKD in test [2] of 5.5.

In the case of `CN(c1ccccc1)S(=O)(=O)c1ccc2c(c1)C(n1ccccc1=O)=CC(C)(C)O2`, the “Delta pEC50” value in test [3] is given as 0.75. In addition, the Emax amounted to 64.2% in test [4] and 86.5% in test [5]. Besides, the concentration for a half-maximal effect (EC50) in test [6] is 0.00174 µM; in test [7] it was 0.00977 µM. For the same compound, the pKD is 7.87 in test [1] and 7.69 in test [2].

As for `CC1(C)C=C(n2ccccc2=O)c2cc(S(=O)(=O)c3ccccc3)ccc2O1`, the “Delta pEC50” value in test [3] came to 1.02. In addition, the Emax in test [4] was found to be 79.3%; in test [5], 88.1%. For the same compound, the EC50 in test [6] was 0.0174 µM; in test [7] it was 0.182 µM. The figures for the pKD in test [1] and in test [2] were 7.19 and 6.86, respectively.

As for `CCN(CC)S(=O)(=O)c1ccc2c(c1)C(n1ccccc1=O)=CC(C)(C)O2`, the pKD in test [1] was determined as 6.94; in test [2], 6.45.

For the compound `CC1(C)Oc2ccc(S(=O)(=O)c3ccccc3)cc2[C@@H](N2CCCC2=O)[C@@H]1O` [RILMAKALIM], the “Delta pEC50” value in test [3] stood at 1.05. Also, the Emax was 81.2% in test [4] and 78.5% in test [5]. Also, the EC50 is 0.0024 µM in test [6] and 0.0269 µM in test [7]. The pKD in test [1] was 8.15; in test [2], 7.57.

Consider `CC(C)NS(=O)(=O)c1ccc2c(c1)C(n1ccccc1=O)=CC(C)(C)O2`, for which the “Delta pEC50” value in test [3] was 0.46. Also, the Emax in test [4] was determined as 76.9%; in test [5], 94.8%. Besides, the EC50 in test [6] is 0.676 µM; in test [7] it was 1.95 µM. The pKD in test [1] worked out at 5.08; in test [2] it was 5.18.

Consider `CC1(C)C=C(n2ccccc2=O)c2cc(S(=O)(=O)NCCO)ccc2O1`, for which the “Delta pEC50” value in test [3] is 0.96. Moreover, the Emax in test [4] is 95.5%; in test [5], 87.9%. Besides, the EC50 in test [6] was 0.11 µM; in test [7], 1 µM. For the same compound, the pKD in test [1] came out at 6.34; in test [2], 6.16.

For the compound `CC1(C)C=C(n2ccccc2=O)c2cc(S(=O)(=O)Nc3ccccc3)ccc2O1`, in test [3], the “Delta pEC50” value is listed as 0.66. The figures for the Emax in test [4] and in test [5] were 63.6% and 84.5%, respectively. The compound also had an EC50 in test [6] of 0.00309 µM. For the same compound, the pKD in test [1] turned out to be 8.05; in test [1] (tested as the 2H-labelled form), 8.13; in test [2], 7.83; in test [2] (tested as the 2H-labelled form), 7.73.

Regarding `CCNS(=O)(=O)c1ccc2c(c1)C(n1ccccc1=O)=CC(C)(C)O2`, the “Delta pEC50” value in test [3] amounted to 0.88. The results for the Emax in test [4] and in test [5] were 72.4% and 87%, respectively. The same compound had an EC50 in test [6] of 0.0562 µM. Moreover, the pKD in test [1] was 7; in test [2], 6.7.

`CC1(C)C=C(n2ccccc2=O)c2cc(S(=O)(=O)NC(=O)NC3CCCCC3)ccc2O1` showed a pKD in test [2] of 5.25.

Regarding `CC1(C)C=C(n2ccccc2=O)c2cc(S(=O)(=O)Nc3ccc(Br)cc3)ccc2O1`, the pKD in test [1] was 6.65; in test [2] it was 5.77.

For the compound `CC1(C)C=C(n2ccccc2=O)c2cc(S(=O)(=O)Oc3ccccc3)ccc2O1`, the “Delta pEC50” value in test [3] is reported as 0.72. Further, the Emax in test [4] is 67.9%; in test [5], 86.7%. Moreover, the EC50 in test [6] was 0.00251 µM; in test [7] it was 0.0132 µM. The results for the pKD in test [1] and in test [2] were 8.55 and 7.78, respectively.

`CC1(C)C=C(n2ccccc2=O)c2cc(S(=O)(=O)NC3CCCC3)ccc2O1`: the figures for the pKD in test [1] and in test [2] were 6.27 and 5.85, respectively.

In the case of `[2H]c1c([2H])c([2H])c(NS(=O)(=O)c2ccc3c(c2)C(n2ccccc2=O)=CC(C)(C)O3)c([2H])c1[2H]`, in test [3], the “Delta pEC50” value is 0.82. Further, the values for the Emax in test [4] and in test [5] were 82.5% and 88%, respectively. Also, the EC50 in test [6] is 0.002 µM; in test [7] it was 0.0132 µM.

Take `CN(C)S(=O)(=O)c1ccc2c(c1)C(n1ccccc1=O)=CC(C)(C)O2`: in test [3], the “Delta pEC50” value stood at 0.77. Moreover, the Emax amounted to 78.3% in test [4] and 74.1% in test [5]. Further, the EC50 in test [6] was 0.0162 µM; in test [7], 0.0955 µM. In addition, the pKD in test [1] amounted to 7.2; in test [2], 6.91.
